Experimental data as given in ChEMBL document CHEMBL3232897, “Synthesis, antiproliferative and antibacterial activity of new amides of salinomycin” (Bioorg Med Chem Lett, 2014).
≈ marks a conversion by molar mass, not a printed value. Calls of active or inactive are those of the source. No cut-off for these calls is given here.

What was measured:
Staphylococcus aureus [1] = experiment: Antibacterial activity against Staphylococcus aureus ATCC 25923; assay type: functional
Staphylococcus aureus [2] = experiment: Antibacterial activity against Staphylococcus aureus NCTC 4163; assay type: functional
[3] = test system: Staphylococcus epidermidis; experiment: Antibacterial activity against methicillin-resistant Staphylococcus epidermidis 489/11; assay type: functional
Summary of the method: (§1)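 In vitro antibacterial test on Staphylococcus strains, including MRSE clinical isolates. Read-outs were growth inhibition zone (mm) and MIC (µg/ml). Ciprofloxacin was the reference antibiotic.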

[4] = Antiproliferative activity against human HL60/Vinc cells; assay type: functional, cell-based
Summary of the method: (§2)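 IC50 is the concentration giving 50% growth inhibition, reported as mean with SD. HL-60/vinc and LoVo/DX are drug-resistant (MDR) sublines of HL-60 and LoVo. BALB/3T3 is a normal murine embryonic fibroblast line.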

[5] = test system: Staphylococcus epidermidis; experiment: Antibacterial activity against methicillin-resistant Staphylococcus epidermidis 459/11; assay type: functional; summary of the method: as §1
Staphylococcus aureus [6] = experiment: Antibacterial activity against Staphylococcus aureus ATCC 29213; assay type: functional
HL-60 [7] = experiment: Selectivity index, ratio of IC50 for mouse BALB/3T3 cells to IC50 for human HL60 cells; assay type: functional
Summary of the method: (§3)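 Selectivity index is the IC50 in normal murine embryonic fibroblasts (BALB/3T3) divided by the IC50 in the respective cancer line (HL-60, HL-60/vinc, LoVo or LoVo/DX). Each IC50 is the concentration giving 50% growth inhibition. SI >1.0 is taken as favourable.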

[8] = test system: Staphylococcus epidermidis; experiment: Antibacterial activity against methicillin-resistant Staphylococcus epidermidis 466/11; assay type: functional; summary of the method: as §1
LoVo [9] = experiment: Selectivity index, ratio of IC50 for mouse BALB/3T3 cells to IC50 for human LoVo cells; assay type: functional; summary of the method: as §3
[10] = test system: Staphylococcus epidermidis; experiment: Antibacterial activity against methicillin-resistant Staphylococcus epidermidis 470/11; assay type: functional; summary of the method: as §1
BALB/3T3 [11] = experiment: Antiproliferative activity mouse BALB/3T3 cells; assay type: cell-based; summary of the method: as §2
[12] = test system: Staphylococcus epidermidis; experiment: Antibacterial activity against Staphylococcus epidermidis ATCC 35984; assay type: functional; summary of the method: as §1
[13] = test system: Staphylococcus epidermidis; experiment: Antibacterial activity against methicillin-resistant Staphylococcus epidermidis 488/11; assay type: functional; summary of the method: as §1
[14] = Selectivity index, ratio of IC50 for mouse BALB/3T3 cells to IC50 for human LoVo/DX cells; assay type: functional; summary of the method: as §3
[15] = test system: Staphylococcus epidermidis; experiment: Antibacterial activity against methicillin-resistant Staphylococcus epidermidis 460/11; assay type: functional; summary of the method: as §1
Staphylococcus aureus [16] = experiment: Antibacterial activity against Staphylococcus aureus ATCC 6538; assay type: functional
[17] = test system: Staphylococcus epidermidis; experiment: Antibacterial activity against Staphylococcus epidermidis ATCC 12228; assay type: functional; summary of the method: as §1
HL-60 [18] = experiment: Resistance index, ratio of IC50 for human HL60/Vinc cells to IC50 for human HL60 cells; assay type: functional
Summary of the method: (§4)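 Index of resistance is the IC50 in the resistant subline (HL-60/vinc or LoVo/DX) divided by the IC50 in its parental line (HL-60 or LoVo). Each IC50 is the concentration giving 50% growth inhibition. Bands are 0–2 sensitive, 2–10 moderate, above 10 strongly resistant.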

[19] = test system: Staphylococcus epidermidis; experiment: Antibacterial activity against methicillin-resistant Staphylococcus epidermidis 468/11; assay type: functional; summary of the method: as §1
[20] = test system: Staphylococcus epidermidis; experiment: Antibacterial activity against methicillin-resistant Staphylococcus epidermidis 469/11; assay type: functional; summary of the method: as §1
LoVo [21] = experiment: Resistance index, ratio of IC50 for human LoVo/DX cells to IC50 for human LoVo cells; assay type: functional; summary of the method: as §4
LoVo [22] = experiment: Antiproliferative activity against human LoVo cells; assay type: functional, cell-based; summary of the method: as §2
[23] = test system: Staphylococcus epidermidis; experiment: Antibacterial activity against methicillin-resistant Staphylococcus epidermidis 467/11; assay type: functional; summary of the method: as §1
[24] = test system: Staphylococcus epidermidis; experiment: Antibacterial activity against methicillin-resistant Staphylococcus epidermidis 461/11; assay type: functional; summary of the method: as §1
[25] = Antiproliferative activity against human LoVo/DX cells; assay type: functional, cell-based; summary of the method: as §2
HL-60 [26] = experiment: Antiproliferative activity against human HL60 cells; assay type: functional, cell-based; summary of the method: as §2
[27] = Selectivity index, ratio of IC50 for mouse BALB/3T3 cells to IC50 for human HL60/Vinc cells; assay type: functional; summary of the method: as §3
BALB/3T3 [28] = experiment: Antiproliferative activity mouse BALB/3T3 cells up to 100 ug/ml; assay type: cell-based
Homo sapiens = species on record: Homo sapiens; experiment: Antiproliferative activity against human HL60/Vinc cells up to 100 ug/ml; assay type: functional, cell-based

With `CC[C@@H](C(=O)[C@@H](C)[C@@H](O)[C@H](C)[C@@H]1O[C@@H]([C@@H](CC)C(=O)NCCCCN)CC[C@@H]1C)[C@H]1O[C@]2(C=C[C@@H](O)[C@]3(CC[C@@](C)([C@H]4CC[C@](O)(CC)[C@H](C)O4)O3)O2)[C@H](C)C[C@@H]1C` the MIC (Staphylococcus aureus [1]) was 32 µg/mL (≈ 39 µM), the MIC (Staphylococcus aureus [2]) was 32 µg/mL (≈ 39 µM) and the MIC [3] was 32 µg/mL (≈ 39 µM). For the same compound, the IC50 [4] was 23.1 µM, the MIC [5] was 32 µg/mL (≈ 39 µM) and the MIC (Staphylococcus aureus [6]) was 64 µg/mL (≈ 77.9 µM). For the same compound, the “Ratio IC50” value (HL-60 [7]) was 9.47, the MIC [8] was 64 µg/mL (≈ 77.9 µM) and the “Ratio IC50” value (LoVo [9]) was 1.6. The MIC [10] was 64 µg/mL (≈ 77.9 µM), the IC50 (BALB/3T3 [11]) was 35.1 µM and the MIC [12] was 32 µg/mL (≈ 39 µM). The MIC [13] was 64 µg/mL (≈ 77.9 µM), the “Ratio IC50” value [14] was 2.78 and the MIC [15] was 64 µg/mL (≈ 77.9 µM). For the same compound, the MIC (Staphylococcus aureus [16]) was 32 µg/mL (≈ 39 µM), the MIC [17] was 64 µg/mL (≈ 77.9 µM) and the “Ratio IC50” value (HL-60 [18]) was 6.22. The MIC [19] was 32 µg/mL (≈ 39 µM), the MIC [20] was 64 µg/mL (≈ 77.9 µM) and the “Ratio IC50” value (LoVo [21]) was 0.58. The IC50 (LoVo [22]) was 21.9 µM, the MIC [23] was 32 µg/mL (≈ 39 µM) and the MIC [24] was 64 µg/mL (≈ 77.9 µM). The IC50 [25] was 12.6 µM, the IC50 (HL-60 [26]) was 3.7 µM and the “Ratio IC50” value [27] was 1.52.
Work on `CC[C@@H](C(=O)[C@@H](C)[C@@H](O)[C@H](C)[C@@H]1O[C@@H]([C@@H](CC)C(=O)NCCS)CC[C@@H]1C)[C@H]1O[C@]2(C=C[C@@H](O)[C@]3(CC[C@@](C)([C@H]4CC[C@](O)(CC)[C@H](C)O4)O3)O2)[C@H](C)C[C@@H]1C` yielded an MIC (Staphylococcus aureus [1]) of 16 µg/mL (≈ 19.7 µM), an MIC (Staphylococcus aureus [2]) of 16 µg/mL (≈ 19.7 µM) and an MIC [3] of 32 µg/mL (≈ 39.5 µM). The IC50 [4] was 34 µM, the MIC [5] was 32 µg/mL (≈ 39.5 µM) and the MIC (Staphylococcus aureus [6]) was 32 µg/mL (≈ 39.5 µM). The “Ratio IC50” value (HL-60 [7]) was 5.53, the MIC [8] was 32 µg/mL (≈ 39.5 µM) and the “Ratio IC50” value (LoVo [9]) was 0.65. For the same compound, the MIC [10] was 64 µg/mL (≈ 79 µM), the IC50 (BALB/3T3 [11]) was 17.1 µM and the MIC [12] was 32 µg/mL (≈ 39.5 µM). For the same compound, the MIC [13] was 32 µg/mL (≈ 39.5 µM), the “Ratio IC50” value [14] was 0.6 and the MIC [15] was 32 µg/mL (≈ 39.5 µM). The MIC (Staphylococcus aureus [16]) was 16 µg/mL (≈ 19.7 µM), the MIC [17] was 32 µg/mL (≈ 39.5 µM) and the “Ratio IC50” value (HL-60 [18]) was 10.99. The MIC [19] was 64 µg/mL (≈ 79 µM), the MIC [20] was 64 µg/mL (≈ 79 µM) and the “Ratio IC50” value (LoVo [21]) was 1.07. It also gave an IC50 (LoVo [22]) of 26.5 µM, an MIC [23] of 32 µg/mL (≈ 39.5 µM) and an MIC [24] of 32 µg/mL (≈ 39.5 µM). For the same compound, the IC50 [25] was 28.5 µM, the IC50 (HL-60 [26]) was 3.1 µM and the “Ratio IC50” value [27] was 0.5.
With `CC[C@@H](C(=O)[C@@H](C)[C@@H](O)[C@H](C)[C@@H]1O[C@@H]([C@@H](CC)C(=O)Nc2ccc(-c3ccc(NC(=O)[C@H](CC)[C@H]4CC[C@H](C)[C@H]([C@@H](C)[C@H](O)[C@H](C)C(=O)[C@H](CC)[C@H]5O[C@]6(C=C[C@@H](O)[C@]7(CC[C@@](C)([C@H]8CC[C@](O)(CC)[C@H](C)O8)O7)O6)[C@H](C)C[C@@H]5C)O4)cc3)cc2)CC[C@@H]1C)[C@H]1O[C@]2(C=C[C@@H](O)[C@]3(CC[C@@](C)([C@H]4CC[C@](O)(CC)[C@H](C)O4)O3)O2)[C@H](C)C[C@@H]1C` the MIC (Staphylococcus aureus [1]) was 32 µg/mL (≈ 19.4 µM), the MIC (Staphylococcus aureus [2]) was 16 µg/mL (≈ 9.7 µM) and the Activity (BALB/3T3 [28]) was “Non-toxic”. It also gave an MIC [3] of 32 µg/mL (≈ 19.4 µM), an MIC [5] of 32 µg/mL (≈ 19.4 µM) and an MIC (Staphylococcus aureus [6]) of 32 µg/mL (≈ 19.4 µM). For the same compound, the MIC [8] was 32 µg/mL (≈ 19.4 µM), the MIC [10] was 64 µg/mL (≈ 38.8 µM) and the MIC [12] was 32 µg/mL (≈ 19.4 µM). It also gave an MIC [13] of 32 µg/mL (≈ 19.4 µM), an MIC [15] of 64 µg/mL (≈ 38.8 µM) and an MIC (Staphylococcus aureus [16]) of 32 µg/mL (≈ 19.4 µM). The MIC [17] was 32 µg/mL (≈ 19.4 µM), the MIC [19] was 32 µg/mL (≈ 19.4 µM) and the MIC [20] was 64 µg/mL (≈ 38.8 µM). The “Ratio IC50” value (LoVo [21]) was 0.38, the inhibition (Homo sapiens) was “inactive” and the IC50 (LoVo [22]) was 8.4 µM. The MIC [23] was 16 µg/mL (≈ 9.7 µM), the MIC [24] was 32 µg/mL (≈ 19.4 µM) and the IC50 [25] was 3.1 µM. It also gave an IC50 (HL-60 [26]) of 4.4 µM.
